Source: ChEMBL document CHEMBL3399994, “Improving both aqueous solubility and anti-cancer activity by assessing progressive lead optimization libraries” (Bioorg Med Chem Lett, 2015)
pEC50: −log10 of the molar value. ≈ marks a conversion by molar mass, not a printed value.

Columns and labels:
[1] = Solubility in pH 7.4 buffer after 18 hrs by UV spectroscopy based microSol assay; assay type: physicochemical; conditions: for solubility: buffer, pH 7.4, 18 h; for solubility at 18 h: pH 7.4 buffer, pH 7.4
[2] = Cytotoxicity against human H460 cells after 48 hrs by SRB assay; assay type: functional, cell-based; conditions: NCI-H460, 48 h
[3] = Cytotoxicity against human H460/TaxR cells after 48 hrs by SRB assay; assay type: functional, cell-based
[4] = Cytotoxicity against human NHFB cells after 48 hrs by SRB assay; assay type: cell-based
[5] = Cytotoxicity against human H460 cells assessed as cell viability at 10 uM after 48 hrs by SRB assay; assay type: functional; conditions: NCI-H460, 48 h, read-out: Activity
Method in brief: (§1)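 Single-concentration screen at 10 µM in normal human fibroblasts, NSCLC H460 cells and their drug-resistant H460_TaxR variant. Viability was read out by sulforhodamine B (SRB) staining and expressed relative to DMSO-treated cells, set as 100%.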

[6] = Cytotoxicity against human H460/TaxR cells assessed as cell viability at 10 uM after 48 hrs by SRB assay; assay type: functional; conditions: read-out: Activity; method in brief: as §1
[7] = Cytotoxicity against human NHFB cells assessed as cell viability at 10 uM after 48 hrs by SRB assay; assay type: cell-based; conditions: read-out: Activity; method in brief: as §1

| SMILES | solubility [1] [µg/mL] | pEC50 [2] | pEC50 [3] | pEC50 [4] | viability at 10 µM [5] [%] | viability at 10 µM [6] [%] | viability at 48 h, 10 µM [7] [%] | solubility at 18 h [1] [µg/mL] |
| --- | --- | --- | --- | --- | --- | --- | --- | --- |
| CN(C)c1ccc(/C=C2/SC(=Nc3ccccc3)NC2=O)cc1 | 0.1 (≈ 0.309 µM) | 6.14 | 6.01 | < 4.00 | 19.8 | 29.4 | 68.3 | – |
| CN(C)c1ccc(/C=C2/SC(=Nc3ccc(O)cc3)NC2=O)cc1 | – | – | – | – | 94.4 | 47.9 | 96.5 | 0.01 (≈ 0.0295 µM) |
| Cc1ccccc1/N=C1\NC(=O)/C(=C\c2ccc(N(C)C)cc2)S1 | – | – | – | – | 17.6 | 41 | 86.5 | 0.27 (≈ 0.8 µM) |
| CN(C)c1ccc(/C=C2/SC(=Nc3ccccc3Cl)NC2=O)cc1 | – | – | – | – | 8.82 | 39.3 | > 100 | 0.02 (≈ 0.0559 µM) |
| O=C1N=C(Nc2ccccc2)S/C1=C/c1ccc(N2CCNCC2)cc1 | 1.68 (≈ 4.61 µM) | < 4.00 | < 4.00 | < 4.00 | > 100 | 89.3 | 97 | – |
| CCN(CC)c1ccc(/C=C2/SC(Nc3ccccc3)=NC2=O)cc1 | 0.1 (≈ 0.285 µM) | 5.16 | 5.00 | < 4.00 | 19.5 | 30.1 | 96.9 | – |
| O=C1N=C(Nc2ccccc2)S/C1=C/c1ccc(N2CCOCC2)cc1 | 0.1 (≈ 0.274 µM) | < 4.00 | < 4.00 | < 4.00 | 96.1 | 77.5 | 97.4 | – |
| CN1CCN(c2ccc(/C=C3/SC(Nc4ccccc4)=NC3=O)cc2)CC1 | 0.35 (≈ 0.925 µM) | 5.85 | 5.60 | 5.19 | 13.9 | 11.3 | 93.8 | – |
| CCN(CC)c1ccc(/C=C2/SC(Nc3ccc(O)cc3)=NC2=O)cc1 | – | – | – | – | 94.3 | 48.2 | 93.7 | – |
| O=C1N=C(Nc2ccc(O)cc2)S/C1=C/c1ccc(N2CCOCC2)cc1 | – | – | – | – | 88.9 | > 100 | 92.8 | 0.19 (≈ 0.498 µM) |
| CN1CCN(c2ccc(/C=C3/SC(Nc4ccc(O)cc4)=NC3=O)cc2)CC1 | – | – | – | – | > 100 | > 100 | 94.3 | 0.01 (≈ 0.0253 µM) |
| O=C1N=C(Nc2ccc(O)cc2)S/C1=C/c1ccc(N2CCNCC2)cc1 | – | – | – | – | 83.9 | 85.5 | 98.9 | 13.9 (≈ 36.5 µM) |
| CCN(CC)c1ccc(/C=C2/SC(Nc3ccccc3Cl)=NC2=O)cc1 | – | – | – | – | 25.1 | 29.5 | 85 | 0.01 (≈ 0.0259 µM) |
| O=C1N=C(Nc2ccccc2Cl)S/C1=C/c1ccc(N2CCOCC2)cc1 | – | – | – | – | 48.2 | 41.4 | 94.2 | 0.05 (≈ 0.125 µM) |
| CN1CCN(c2ccc(/C=C3/SC(Nc4ccccc4Cl)=NC3=O)cc2)CC1 | – | – | – | – | 98.2 | 52.7 | 96 | 0.43 (≈ 1.04 µM) |
| O=C1N=C(Nc2ccccc2Cl)S/C1=C/c1ccc(N2CCNCC2)cc1 | – | – | – | – | 98.1 | 77.4 | 99.3 | 0.14 (≈ 0.351 µM) |
| CN(C)c1ccc(/C=C2/SC(Nc3ccc(Oc4ccccc4)cc3)=NC2=O)cc1 | – | – | – | – | > 100 | 88.2 | 100 | 0.01 (≈ 0.0241 µM) |
| CCN(CC)c1ccc(/C=C2/SC(Nc3ccc(Oc4ccccc4)cc3)=NC2=O)cc1 | – | – | – | – | > 100 | 64.6 | > 100 | – |
| O=C1N=C(Nc2ccc(Oc3ccccc3)cc2)S/C1=C/c1ccc(N2CCOCC2)cc1 | – | – | – | – | 72.6 | 46.8 | 98 | 0.1 (≈ 0.219 µM) |

| SMILES | solubility [1] [µg/mL] | pEC50 [2] | pEC50 [3] | pEC50 [4] | viability at 10 µM [5] [%] | viability at 10 µM [6] [%] | viability at 48 h, 10 µM [7] [%] | solubility at 18 h [1] [µg/mL] |
| --- | --- | --- | --- | --- | --- | --- | --- | --- |
| CN1CCN(c2ccc(/C=C3/SC(Nc4ccc(Oc5ccccc5)cc4)=NC3=O)cc2)CC1 | – | – | – | – | 46.7 | 49.8 | 90.9 | 0.1 (≈ 0.212 µM) |
| O=C1N=C(Nc2ccc(Oc3ccccc3)cc2)S/C1=C/c1ccc(N2CCNCC2)cc1 | – | – | – | – | 49.3 | 45.4 | 82.9 | 0.1 (≈ 0.219 µM) |
| CCN(CC)c1ccc(/C=C2/SC(Nc3ccccc3C)=NC2=O)cc1 | – | – | – | – | 8.3 | 24.6 | 80.6 | 0.2 (≈ 0.547 µM) |
| Cc1ccccc1NC1=NC(=O)/C(=C\c2ccc(N3CCOCC3)cc2)S1 | – | – | – | – | 43.8 | 70.2 | 80.8 | 0.78 (≈ 2.06 µM) |
| Cc1ccccc1NC1=NC(=O)/C(=C\c2ccc(N3CCN(C)CC3)cc2)S1 | – | – | – | – | 88.6 | 34.3 | 80.2 | 0.89 (≈ 2.27 µM) |
| Cc1ccccc1NC1=NC(=O)/C(=C\c2ccc(N3CCNCC3)cc2)S1 | – | – | – | – | 65.1 | 50.1 | 62.8 | 3.83 (≈ 10.1 µM) |
| CN(C)c1ccc(/C=C2/SC(N(c3ccccc3)c3ccccc3)=NC2=O)cc1 | – | < 4.00 | < 4.00 | < 4.00 | – | – | – | – |
| CCN(CC)c1ccc(/C=C2/SC(N(c3ccccc3)c3ccccc3)=NC2=O)cc1 | 0.01 (≈ 0.0234 µM) | < 4.00 | < 4.00 | < 4.00 | – | – | – | – |
| O=C1N=C(N(c2ccccc2)c2ccccc2)S/C1=C/c1ccc(N2CCOCC2)cc1 | 0.01 (≈ 0.0226 µM) | < 4.00 | < 4.00 | < 4.00 | – | – | – | – |
| CN1CCN(c2ccc(/C=C3/SC(N(c4ccccc4)c4ccccc4)=NC3=O)cc2)CC1 | 0.11 (≈ 0.242 µM) | < 4.00 | < 4.00 | < 4.00 | – | – | – | – |
| O=C1N=C(N(c2ccccc2)c2ccccc2)S/C1=C/c1ccc(N2CCNCC2)cc1 | 0.15 (≈ 0.34 µM) | < 4.00 | < 4.00 | < 4.00 | – | – | – | – |
| CN(C)c1ccc(/C=C2/SC(N(C)c3ccccc3)=NC2=O)cc1 | 0.5 (≈ 1.48 µM) | 7.10 | 6.80 | < 4.00 | – | – | – | – |
| CCN(CC)c1ccc(/C=C2/SC(N(C)c3ccccc3)=NC2=O)cc1 | 0.01 (≈ 0.0274 µM) | 6.55 | 6.37 | < 4.00 | – | – | – | – |
| CN(C1=NC(=O)/C(=C\c2ccc(N3CCOCC3)cc2)S1)c1ccccc1 | 5.06 (≈ 13.3 µM) | 5.05 | 5.54 | < 4.00 | – | – | – | – |
| CN1CCN(c2ccc(/C=C3/SC(N(C)c4ccccc4)=NC3=O)cc2)CC1 | 18.91 (≈ 48.2 µM) | < 4.00 | < 4.00 | < 4.00 | – | – | – | – |
| CN(C1=NC(=O)/C(=C\c2ccc(N3CCNCC3)cc2)S1)c1ccccc1 | 3.89 (≈ 10.3 µM) | < 4.00 | < 4.00 | < 4.00 | – | – | – | – |
| CCCSc1ccc2nc(NC(=O)OC)[nH]c2c1 [ALBENDAZOLE] | – | – | – | – | – | – | – | 2.3 (≈ 8.67 µM) |
| NC(=O)N1c2ccccc2C=Cc2ccccc21 [CARBAMAZEPINE] | 22 (≈ 93.1 µM) | – | – | – | – | – | – | – |
| CNC(=C[N+](=O)[O-])NCCSCc1ccc(CN(C)C)o1 [RANITIDINE] | 33.7 (≈ 107 µM) | – | – | – | – | – | – | – |
